Measured values: article PMC13103313 (Nature Communications, 2026)

Tests used:
[1] = test system: Na+ current in primary ventricular myocytes; assay: Voltage-gated Na+ current in rat primary ventricular myocytes; type: cell-based; conditions: 10 µM; rat primary cardiomyocytes; 365 vs 480 nm
Summary of the method: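 Ventricular myocytes from 1–2-day-old Sprague-Dawley rats, dissociated with 0.05% trypsin and 0.1% collagenase II, with fibroblasts removed by 2 h pre-plating. Cultured in DMEM with 10% FBS at 37 °C. Whole-cell voltage clamp followed the HEK293T Na+ protocol (hold −120 mV, 50 ms step to −20 mV).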

NaV1.5 channels = NaV1.5 channels (Homo sapiens, UniProt Q14524); assay: Whole-cell patch-clamp recording of NaV1.5 currents in HEK293T cells; type: cell-based; conditions: HEK-293T, read-out: inhibition rate, NaV1.5 WT, 100 μM
zebrafish larvae [2] = assay: ISO-induced tachycardia model in zebrafish larvae; type: in vivo; conditions: 100 μM; 10 μM ISO 100 min; zebrafish larvae 3–4 dpf
zebrafish larvae [3] = assay: Heart rate recording in zebrafish larvae; type: in vivo; conditions: 10 μM
NaV1.5 V405A = NaV1.5 V405A (Homo sapiens, UniProt Q14524, V405A); assay: Whole-cell patch-clamp of NaV1.5 V405A mutant in HEK293T cells; type: cell-based; conditions: HEK-293T, read-out: inhibition rate, NaV1.5 V405A
NaV1.5 F1760A = NaV1.5 F1760A (Homo sapiens, UniProt Q14524, F1760A); assay: Whole-cell patch-clamp of NaV1.5 F1760A mutant in HEK293T cells; type: cell-based; conditions: HEK-293T, read-out: inhibition rate, NaV1.5 F1760A
Sequence of NaV1.5 F1760A (Q14524 whole entry F1760A): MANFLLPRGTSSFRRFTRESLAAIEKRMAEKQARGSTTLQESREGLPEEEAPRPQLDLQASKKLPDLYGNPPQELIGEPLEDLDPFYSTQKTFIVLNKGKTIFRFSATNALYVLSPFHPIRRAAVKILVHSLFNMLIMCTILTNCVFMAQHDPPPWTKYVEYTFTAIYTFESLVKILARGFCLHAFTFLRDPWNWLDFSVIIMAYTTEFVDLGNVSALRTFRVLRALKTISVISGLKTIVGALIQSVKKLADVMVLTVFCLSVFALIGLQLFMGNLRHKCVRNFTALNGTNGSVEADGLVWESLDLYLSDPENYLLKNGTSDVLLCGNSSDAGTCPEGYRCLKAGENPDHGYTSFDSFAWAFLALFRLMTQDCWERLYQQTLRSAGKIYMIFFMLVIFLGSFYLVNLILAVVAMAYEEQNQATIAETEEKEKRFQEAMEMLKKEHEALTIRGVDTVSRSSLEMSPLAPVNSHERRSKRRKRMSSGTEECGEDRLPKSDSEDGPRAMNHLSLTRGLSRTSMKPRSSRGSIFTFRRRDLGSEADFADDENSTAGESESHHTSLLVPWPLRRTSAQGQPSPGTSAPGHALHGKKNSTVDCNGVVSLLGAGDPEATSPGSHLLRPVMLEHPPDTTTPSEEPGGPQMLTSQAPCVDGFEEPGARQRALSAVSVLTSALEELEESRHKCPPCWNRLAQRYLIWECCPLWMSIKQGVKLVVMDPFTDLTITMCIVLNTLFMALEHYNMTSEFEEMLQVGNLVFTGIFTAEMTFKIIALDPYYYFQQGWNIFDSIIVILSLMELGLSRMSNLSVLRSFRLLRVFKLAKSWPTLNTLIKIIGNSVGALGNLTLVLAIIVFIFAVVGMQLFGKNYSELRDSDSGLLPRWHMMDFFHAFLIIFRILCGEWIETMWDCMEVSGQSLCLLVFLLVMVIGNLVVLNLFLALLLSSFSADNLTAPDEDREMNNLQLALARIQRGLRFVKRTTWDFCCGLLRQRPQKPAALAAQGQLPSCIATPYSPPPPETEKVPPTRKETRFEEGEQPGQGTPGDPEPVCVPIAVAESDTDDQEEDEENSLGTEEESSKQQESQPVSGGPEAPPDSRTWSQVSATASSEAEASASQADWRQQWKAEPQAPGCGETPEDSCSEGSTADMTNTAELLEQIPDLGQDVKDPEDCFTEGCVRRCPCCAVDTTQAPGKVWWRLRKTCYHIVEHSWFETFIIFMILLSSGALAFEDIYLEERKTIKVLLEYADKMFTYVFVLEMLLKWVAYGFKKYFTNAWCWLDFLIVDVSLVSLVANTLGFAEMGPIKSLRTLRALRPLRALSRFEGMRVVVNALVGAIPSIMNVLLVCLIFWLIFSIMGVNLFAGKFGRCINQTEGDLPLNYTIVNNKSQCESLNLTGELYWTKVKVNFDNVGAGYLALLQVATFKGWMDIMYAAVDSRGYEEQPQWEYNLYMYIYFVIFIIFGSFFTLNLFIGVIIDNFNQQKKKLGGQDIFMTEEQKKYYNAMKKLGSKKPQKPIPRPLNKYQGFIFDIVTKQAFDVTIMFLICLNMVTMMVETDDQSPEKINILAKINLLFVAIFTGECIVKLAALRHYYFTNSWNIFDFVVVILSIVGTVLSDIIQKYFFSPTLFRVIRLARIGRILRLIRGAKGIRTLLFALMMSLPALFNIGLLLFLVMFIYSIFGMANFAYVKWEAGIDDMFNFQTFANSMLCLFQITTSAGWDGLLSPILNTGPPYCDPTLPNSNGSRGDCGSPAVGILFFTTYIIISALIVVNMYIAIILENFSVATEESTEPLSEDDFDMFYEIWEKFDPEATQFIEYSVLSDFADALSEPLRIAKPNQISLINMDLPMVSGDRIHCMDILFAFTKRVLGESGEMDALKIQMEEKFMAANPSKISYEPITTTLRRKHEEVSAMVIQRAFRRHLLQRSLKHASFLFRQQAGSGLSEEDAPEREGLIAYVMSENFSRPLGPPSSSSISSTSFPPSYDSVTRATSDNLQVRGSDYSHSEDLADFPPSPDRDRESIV

Sequence of NaV1.5 V405A (Q14524 whole entry V405A): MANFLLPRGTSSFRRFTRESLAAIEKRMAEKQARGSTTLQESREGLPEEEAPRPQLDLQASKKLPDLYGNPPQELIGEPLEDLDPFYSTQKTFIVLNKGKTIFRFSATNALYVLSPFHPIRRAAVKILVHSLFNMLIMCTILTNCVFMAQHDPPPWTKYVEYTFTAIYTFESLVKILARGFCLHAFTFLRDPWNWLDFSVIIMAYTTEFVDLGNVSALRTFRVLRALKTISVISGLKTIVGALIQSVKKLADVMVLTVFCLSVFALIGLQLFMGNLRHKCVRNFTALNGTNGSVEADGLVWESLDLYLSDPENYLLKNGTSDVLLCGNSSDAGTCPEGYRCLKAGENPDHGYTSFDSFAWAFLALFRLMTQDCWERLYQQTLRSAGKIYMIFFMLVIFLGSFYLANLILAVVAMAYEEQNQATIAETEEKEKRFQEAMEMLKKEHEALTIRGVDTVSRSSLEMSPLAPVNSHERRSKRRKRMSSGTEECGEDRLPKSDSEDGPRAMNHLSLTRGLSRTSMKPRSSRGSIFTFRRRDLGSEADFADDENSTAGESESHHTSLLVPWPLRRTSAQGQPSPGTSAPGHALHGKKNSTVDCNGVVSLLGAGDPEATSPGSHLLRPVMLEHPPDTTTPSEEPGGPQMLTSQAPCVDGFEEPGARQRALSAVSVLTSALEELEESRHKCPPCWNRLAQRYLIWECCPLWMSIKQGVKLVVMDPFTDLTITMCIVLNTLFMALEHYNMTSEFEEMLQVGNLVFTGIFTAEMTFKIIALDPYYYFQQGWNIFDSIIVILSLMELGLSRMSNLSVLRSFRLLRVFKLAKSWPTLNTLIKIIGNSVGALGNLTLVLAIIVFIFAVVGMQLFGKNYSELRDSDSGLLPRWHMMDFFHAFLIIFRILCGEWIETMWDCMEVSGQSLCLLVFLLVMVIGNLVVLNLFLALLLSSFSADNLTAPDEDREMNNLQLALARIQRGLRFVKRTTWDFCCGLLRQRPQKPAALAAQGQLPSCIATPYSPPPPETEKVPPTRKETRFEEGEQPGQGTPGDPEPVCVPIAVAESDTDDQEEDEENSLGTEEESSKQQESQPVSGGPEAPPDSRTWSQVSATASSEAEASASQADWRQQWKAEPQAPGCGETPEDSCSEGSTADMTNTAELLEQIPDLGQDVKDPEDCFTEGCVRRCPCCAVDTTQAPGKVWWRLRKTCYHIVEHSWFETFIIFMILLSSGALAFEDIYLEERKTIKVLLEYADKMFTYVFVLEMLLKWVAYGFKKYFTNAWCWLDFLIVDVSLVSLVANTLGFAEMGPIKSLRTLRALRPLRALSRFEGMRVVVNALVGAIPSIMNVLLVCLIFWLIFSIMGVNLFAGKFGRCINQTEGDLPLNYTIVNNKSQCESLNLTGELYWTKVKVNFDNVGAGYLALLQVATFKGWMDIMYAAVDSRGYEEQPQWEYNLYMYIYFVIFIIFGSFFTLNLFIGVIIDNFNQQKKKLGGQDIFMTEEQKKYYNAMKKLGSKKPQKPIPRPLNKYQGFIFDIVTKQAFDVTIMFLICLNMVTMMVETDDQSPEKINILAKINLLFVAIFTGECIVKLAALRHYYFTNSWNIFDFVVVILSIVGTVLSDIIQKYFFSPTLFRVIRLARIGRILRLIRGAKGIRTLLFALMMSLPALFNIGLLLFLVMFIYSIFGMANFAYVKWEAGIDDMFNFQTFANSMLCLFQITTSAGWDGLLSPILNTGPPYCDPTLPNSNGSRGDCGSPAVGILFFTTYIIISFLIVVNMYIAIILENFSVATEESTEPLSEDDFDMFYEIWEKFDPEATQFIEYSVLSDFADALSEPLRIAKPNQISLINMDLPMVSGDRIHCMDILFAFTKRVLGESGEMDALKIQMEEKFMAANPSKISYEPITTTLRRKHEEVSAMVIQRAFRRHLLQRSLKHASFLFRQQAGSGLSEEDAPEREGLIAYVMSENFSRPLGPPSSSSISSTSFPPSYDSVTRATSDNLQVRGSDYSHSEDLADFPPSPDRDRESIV

For `C=C[C@H]1C[N@@]2CC[C@H]1C[C@@H]2[C@@H](O)c1ccnc2ccc(OC)cc12` [Quinidine, quinidine], the “photoswitching efficacy (optical control), Na+ current” value [1] was 0.8 ± 0.8%, the inhibition at 100 µM (NaV1.5 channels) was 77.6 ± 3.2% and the “effect on heart rate in ISO-pretreated larvae” value (zebrafish larvae [2]) was “markedly attenuate heart rate”. The “heart rate normalized to control in dark” value (zebrafish larvae [3]; soaking 1-[…] in the dark, zebrafish larvae 2 dpf) was 90.8 ± 1.4%, the “heart rate normalized to control in dark” value (zebrafish larvae [3]; 365 nm followed by 480 nm illumination, 5 min each) was 91.6 ± 1.3% and the “heart rate normalized to control in dark” value (zebrafish larvae [3]; after 365 nm illumination for 5 min) was 93.9 ± 0.9%. It also gave an inhibition at 100 µM (NaV1.5 V405A) of 51.2 ± 2.3% and an inhibition at 100 µM (NaV1.5 F1760A) of 32.6 ± 1.8%.
